# Active and inactive are the calls of the source. The calls are words filed in the database; no cut-off is given here.
# Tests used:
# Amorphotheca resinae [1] = test: Antimicrobial activity against Cladosporium resinae assessed per disk; type: functional
# Human alphaherpesvirus 1 [2] = test: Antiviral activity against Herpes simplex virus (type 1 / strain F) ATCC VR 733 in african green monkey BSC1 cells assessed as excess radius from disk edge at 20 ug/disk; type: functional, organism-based; conditions: BSC-1
# Method in brief: (§1)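 Disc assay of herpes simplex type I (strain F, ATCC VR 733) on a BSC cell line (ATCC CCL 26). The antiviral zone is scored as excess radius from the disc edge: 2+ = 2-4 mm, 3+ = 4-6 mm, ww = zone over the whole well.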
# P388 = test: Cytotoxicity against mouse P388 cells; type: functional, cell-based
# Method in brief: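 P-388 leukemia line (ATCC CCL 46). The value is the sample concentration, in ng/ml, that reduces cell growth by 50%.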
# Pseudomonas aeruginosa = test: Antimicrobial activity against Pseudomonas aeruginosa assessed per disk; type: functional
# Candida albicans [3] = test: Antimicrobial activity against Candida albicans assessed per disk; type: functional
# Bacillus subtilis [4] = test: Antimicrobial activity against Bacillus subtilis assessed per disk; type: functional
# [5] = Cytotoxicity against african green monkey BSC1 cells at 20 ug/disk; type: cell-based; conditions: chlorocebus aethiops, bsc-1
# Method in brief: (§2)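 Cytotoxic zone around the disc on a BSC monolayer (ATCC CCL 26), scored as excess radius beyond the disc edge: 2+ = 2-4 mm, 3+ = 4-6 mm, ww = zone over the whole well.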
# [6] = system: Trichophyton mentagrophytes; test: Antimicrobial activity against Trichophyton mentagrophytes assessed per disk; type: functional
# Poliovirus 1 [7] = test: Antiviral activity against Polio virus 1 Pfizer vaccine in african green monkey BSC1 cells assessed as excess radius from disk edge at 20 ug/disk; type: functional, organism-based; conditions: BSC-1
# Method in brief: (§3)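 Disc assay on BSC cell monolayers (ATCC CCL 26) infected with the Pfizer vaccine strain of poliovirus, with the virus grown on BSC cells. Scored by the radius of the antiviral/cytotoxic zone beyond the disc edge: 2+ = 2-4 mm, 3+ = 4-6 mm, ww = zone over the whole well.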
# Escherichia coli = test: Antimicrobial activity against Escherichia coli assessed per disk; type: functional
# [8] = Cytotoxicity against african green monkey BSC1 cells at 2 ug/disk; type: cell-based; conditions: chlorocebus aethiops, bsc-1; method in brief: as §2
# [9] = Cytotoxicity against african green monkey BSC1 cells at 0.5 ug/disk; type: cell-based; conditions: chlorocebus aethiops, bsc-1; method in brief: as §2
# Human alphaherpesvirus 1 [10] = test: Antiviral activity against Herpes simplex virus (type 1 / strain F) ATCC VR 733 in african green monkey BSC1 cells assessed as excess radius from disk edge at 0.4 ug/disk; type: functional, organism-based; conditions: BSC-1; method in brief: as §1
# [11] = Cytotoxicity against african green monkey BSC1 cells at 0.4 ug/disk; type: cell-based; conditions: chlorocebus aethiops, bsc-1; method in brief: as §2
# Human alphaherpesvirus 1 [12] = test: Antiviral activity against Herpes simplex virus (type 1 / strain F) ATCC VR 733 in african green monkey BSC1 cells assessed as excess radius from disk edge at 0.5 ug/disk; type: functional, BSC-1; conditions: Human alphaherpesvirus 1, Strain F ATCC VR 733; read-out: IZ; method in brief: as §1
# Human alphaherpesvirus 1 [13] = test: Antiviral activity against Herpes simplex virus (type 1 / strain F) ATCC VR 733 in african green monkey BSC1 cells assessed as excess radius from disk edge at 2 ug/disk; type: functional, BSC-1; conditions: Human alphaherpesvirus 1, Strain F ATCC VR 733; read-out: IZ; method in brief: as §1
# Poliovirus 1 [14] = test: Antiviral activity against Polio virus 1 Pfizer vaccine in african green monkey BSC1 cells assessed as excess radius from disk edge at 0.5 ug/disk; type: functional, BSC-1; conditions: Enterovirus C; read-out: IZ; method in brief: as §3
# Poliovirus 1 [15] = test: Antiviral activity against Polio virus 1 Pfizer vaccine in african green monkey BSC1 cells assessed as excess radius from disk edge at 0.4 ug/disk; type: functional, organism-based; conditions: BSC-1; method in brief: as §3
# [16] = Cytotoxicity against african green monkey BSC1 cells at 5 ug/disk; type: cell-based; conditions: chlorocebus aethiops, bsc-1; method in brief: as §2
# Human alphaherpesvirus 1 [17] = test: Antiviral activity against Herpes simplex virus (type 1 / strain F) ATCC VR 733 in african green monkey BSC1 cells assessed as excess radius from disk edge at 5 ug/disk; type: functional, BSC-1; conditions: Human alphaherpesvirus 1, Strain F ATCC VR 733; read-out: IZ; method in brief: as §1
# [18] = Cytotoxicity against african green monkey BSC1 cells at 1 ug/disk; type: cell-based; conditions: chlorocebus aethiops, bsc-1; method in brief: as §2
# Human alphaherpesvirus 1 [19] = test: Antiviral activity against Herpes simplex virus (type 1 / strain F) ATCC VR 733 in african green monkey BSC1 cells assessed as excess radius from disk edge at 1 ug/disk; type: functional, organism-based; conditions: BSC-1; method in brief: as §1
# [20] = Cytotoxicity against african green monkey BSC1 cells at 10 ug/disk; type: cell-based; conditions: chlorocebus aethiops, bsc-1; method in brief: as §2
# Human alphaherpesvirus 1 [21] = test: Antiviral activity against Herpes simplex virus (type 1 / strain F) ATCC VR 733 in african green monkey BSC1 cells assessed as excess radius from disk edge at 40 ug/disk; type: functional, BSC-1; conditions: Human alphaherpesvirus 1, Strain F ATCC VR 733; read-out: IZ; method in brief: as §1
# Human alphaherpesvirus 1 [22] = test: Antiviral activity against Herpes simplex virus (type 1 / strain F) ATCC VR 733 in african green monkey BSC1 cells assessed as excess radius from disk edge at 10 ug/disk; type: functional, organism-based; conditions: BSC-1; method in brief: as §1
# [23] = Cytotoxicity against african green monkey BSC1 cells at 40 ug/disk; type: cell-based; conditions: chlorocebus aethiops, bsc-1; method in brief: as §2
# Amorphotheca resinae [24] = test: Antimicrobial activity against Cladosporium resinae at 100 units; type: functional, organism-based
# [25] = system: Trichophyton mentagrophytes; test: Antimicrobial activity against Trichophyton mentagrophytes at 100 units; type: functional, organism-based
# Candida albicans [26] = test: Antimicrobial activity against Candida albicans at 30 ug; type: functional; conditions: read-out: IZ
# Bacillus subtilis [27] = test: Antimicrobial activity against Bacillus subtilis at 30 ug; type: functional; conditions: read-out: IZ
Compound,MIC (Amorphotheca resinae [1]),inhibition zone (IZ) (Human alphaherpesvirus 1 [2]),IC50 (P388),MIC (Pseudomonas aeruginosa),MIC (Candida albicans [3]),MIC (Bacillus subtilis [4]),inhibition zone (IZ) [5],MIC [6],inhibition zone (IZ) (Poliovirus 1 [7]),MIC (Escherichia coli),also measured
CC1NC(C(=O)O)Cc2c1[nH]c1ccccc21 (stereo not drawn),>60 µg,inactive,> 125 µg/mL,>60 µg,>60 µg,>60 µg,Not Active,>60 µg,inactive,>60 µg,–
C=Cc1nccc2c1[nH]c1ccccc12,0.9 µg,–,0.1 µg/mL,>60 µg,1.9 µg,1.9 µg,–,0.1 µg,–,30 µg,inhibition zone (IZ) [8]: Active; inhibition zone (IZ) [9]: 2 mm; inhibition zone (IZ) (Human alphaherpesvirus 1 [10]): inactive; inhibition zone (IZ) [11]: Not Active; zone of inhibition at 0.5 µg/disc (Human alphaherpesvirus 1 [12]): 1 mm
C=Cc1nccc2c1[nH]c1c(OC)cccc12,15 µg,–,0.1 µg/mL,>60 µg,7.5 µg,7.5 µg,–,0.45 µg,–,>60 µg,inhibition zone (IZ) [8]: 2 mm; inhibition zone (IZ) [9]: 1 mm; inhibition zone (IZ) (Human alphaherpesvirus 1 [10]): inactive; zone of inhibition at 2 µg/disc (Human alphaherpesvirus 1 [13]): 1 mm; inhibition zone (IZ) [11]: Not Active; zone of inhibition at 0.5 µg/disc (Human alphaherpesvirus 1 [12]): 1 mm
CCc1nccc2c1[nH]c1c(O)cccc12,>60 µg,inactive,> 12.5 µg/mL,>60 µg,30 µg,30 µg,Not Active,30 µg,inactive,30 µg,–
C=Cc1nccc2c1[nH]c1c(O)cccc12,3.7 µg,–,–,>60 µg,15 µg,7.5 µg,–,0.45 µg,–,>60 µg,zone of inhibition at 0.5 µg/disc (Poliovirus 1 [14]): 1 mm; inhibition zone (IZ) [8]: Active; inhibition zone (IZ) [9]: 2 mm; inhibition zone (IZ) (Human alphaherpesvirus 1 [10]): inactive; inhibition zone (IZ) [11]: Not Active; inhibition zone (IZ) (Poliovirus 1 [15]): inactive; zone of inhibition at 0.5 µg/disc (Human alphaherpesvirus 1 [12]): 1 mm
C=Cc1nccc2c1[nH]c1c(OC(C)=O)cccc12,>60 µg,–,0.65 µg/mL,>60 µg,15 µg,7.5 µg,–,0.9 µg,–,>60 µg,inhibition zone (IZ) [16]: 2 mm; inhibition zone (IZ) [8]: Active; zone of inhibition at 5 µg/disc (Human alphaherpesvirus 1 [17]): 1 mm; Activity [5]: Active; inhibition zone (IZ) [18]: Not Active; inhibition zone (IZ) (Human alphaherpesvirus 1 [19]): inactive
CCCCCCc1nccc2c1[nH]c1ccccc12,7.5 µg,–,9 µg/mL,>60 µg,>60 µg,>60 µg,–,1.9 µg,–,>60 µg,inhibition zone (IZ) [20]: 1 mm; zone of inhibition at 40 µg/disc (Human alphaherpesvirus 1 [21]): 1 mm; inhibition zone (IZ) (Human alphaherpesvirus 1 [22]): inactive; inhibition zone (IZ) [23]: 1 mm
NYSTATIN,–,–,–,–,–,–,–,–,–,–,inhibition zone (IZ) (Amorphotheca resinae [24]): 12 mm; inhibition zone (IZ) [25]: 4 mm
CC(C)c1nccc2c1[nH]c1ccccc12,15 µg,inactive,13 µg/mL,>60 µg,1.9 µg,7.5 µg,Not Active,0.45 µg,–,>120 µg,–
Cc1nccc2c1[nH]c1ccccc12 [HARMAN],15 µg,inactive,25 µg/mL,>60 µg,1.9 µg,7.5 µg,Not Active,3.7 µg,inactive,60 µg,–
c1ccc2c(c1)[nH]c1cnccc12 [NORHARMANE],15 µg,inactive,25 µg/mL,>60 µg,1.9 µg,7.5 µg,Not Active,0.9 µg,inactive,3.7 µg,–
COC(=O)C1Cc2c([nH]c3ccccc23)C(C)N1 (stereo not drawn),>60 µg,inactive,120 µg/mL,>60 µg,7.5 µg,>60 µg,Not Active,>60 µg,inactive,>60 µg,–
CCc1ncc(S(C)(=O)=O)c2c1[nH]c1ccccc12,>60 µg,inactive,> 12.5 µg/mL,>60 µg,>60 µg,30 µg,Not Active,30 µg,–,>60 µg,–
O=C(N[C@H](CO)[C@H](O)c1ccc([N+](=O)[O-])cc1)C(Cl)Cl [CHLORAMPHENICOL],–,–,–,–,–,–,–,–,–,–,zone of inhibition at 30 µg/disc (Candida albicans [26]): 8 mm; zone of inhibition at 30 µg/disc (Bacillus subtilis [27]): 12 mm
CCCc1nccc2c1[nH]c1ccccc12,>120 µg,inactive,25 µg/mL,>60 µg,>120 µg,>120 µg,Not Active,15 µg,–,>120 µg,–
CCc1nccc2c1[nH]c1c(OC)cccc12,>60 µg,inactive,> 12.5 µg/mL,>60 µg,7.5 µg,>60 µg,Not Active,7.5 µg,inactive,>60 µg,–
CCc1nccc2c1[nH]c1ccccc12,30 µg,inactive,25 µg/mL,>60 µg,1.9 µg,7.5 µg,Not Active,1.9 µg,inactive,>120 µg,–

# From ChEMBL document CHEMBL1158972, “New cytotoxic beta-carboline alkaloids from the marine bryozoan, Cribricellina cribraria” (J Nat Prod, 1991)
